Assay results: ChEMBL document CHEMBL1141102, “Structure-activity studies of peptides from the "hot-spot" region of human CD2 protein: development of peptides for immunomodulation” (2005)
Where a SMILES comes first, the peptide text is derived from it. Bridges are numbered along the chain shown (N, C = ends). [ ]: non-standard residue; d: D form. The star is where a group is joined. Pen = CC(C)(S)[C@H](N)C(=O)O; Acm = CC(=O)NC*

Tested on: not listed separately
Experiment: Percent inhibition of CD58 and CD2 interaction in caco-2 and Jurkat cell adhesion assay at 90 uM
Format: functional
Conditions: Homo sapiens
In short: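 Confluent Caco-2 monolayers (passages 50–60, human CD58) preincubated with peptide in MEM-α at 37 °C for 30 min. Jurkat cells (CD2), loaded with 2 μM BCECF at 37 °C for 1 h, then added at 1×10^6 cells/well for 45 min at 37 °C. Nonadherent cells washed off with PBS; bound cells lysed in 2% Triton X-100/0.2 N NaOH. Background-corrected fluorescence read; percent inhibition; mean of three experiments.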

| Compound | inhibition at 90 µM [%] |
| --- | --- |
| CC[C@H](C)[C@@H]1NC(=O)[C@@H](N)C(C)(C)SSC[C@@H](C(=O)O)NC(=O)[C@H](CC(C)C)NC(=O)[C@H](C(C)C)NC(=O)[C@H](CC(N)=O)NC(=O)[C@H](CCCCN)NC(=O)CNC(=O)[C@H](CCCCN)NC(=O)[C@H]([C@@H](C)O)NC(=O)[C@H](CC(=O)O)NC(=O)[C@H](Cc2ccc(O)cc2)NC1=O | 50 |
| C[C@@H](O)[C@@H]1NC(=O)[C@@H](CC(=O)O)NC(=O)[C@H](Cc2ccc(O)cc2)NC(=O)[C@@H](CCCCN)NC(=O)CNC(=O)[C@@H](CCCCN)NC1=O | 20 |
| NCCCC[C@@H]1NC(=O)[C@@H](CCC(=O)O)NC(=O)[C@H](CCCCN)NC(=O)[C@@H](CCCN=C(N)N)NC(=O)[C@H](Cc2ccccc2)NC(=O)[C@@H](CCC(=O)O)NC1=O | 25 |
| CC(=O)NCSC[C@H](NC(=O)[C@H](Cc1ccccc1)NC(=O)[C@@H](NC(=O)[C@H](CCC(=O)O)NC(=O)[C@H](CCCCN)NC(=O)[C@H](CCC(=O)O)NC(=O)[C@H](CCCCN)NC(=O)[C@H](CCCN=C(N)N)NC(=O)[C@H](Cc1ccccc1)NC(=O)[C@H](CCC(N)=O)NC(=O)[C@H](C)NC(=O)[C@@H](N)C(C)(C)SCNC(C)=O)[C@@H](C)O)C(=O)O (H-[Pen](Acm)AQFRKEKETFC(Acm)-OH) | 25 |
| C[C@@H]1NC(=O)[C@@H](N)C(C)(C)SSC[C@@H](C(=O)O)NC(=O)[C@H](Cc2ccccc2)NC(=O)[C@H]([C@@H](C)O)NC(=O)[C@H](CCC(=O)O)NC(=O)[C@H](CCCCN)NC(=O)[C@H](CCC(=O)O)NC(=O)[C@H](CCCCN)NC(=O)[C@H](CCCN=C(N)N)NC(=O)[C@H](Cc2ccccc2)NC(=O)[C@H](CCC(N)=O)NC1=O (H-[Pen]AQFRKEKETFC-OH; disulfide 1-12) | 50 |
| H-SIYDTKGKNVLE-NH2 | 25 |

Biological target: T1, Lymphocyte function-associated antigen 3 (Homo sapiens) (UniProt P19256)
T1 sequence (whole entry): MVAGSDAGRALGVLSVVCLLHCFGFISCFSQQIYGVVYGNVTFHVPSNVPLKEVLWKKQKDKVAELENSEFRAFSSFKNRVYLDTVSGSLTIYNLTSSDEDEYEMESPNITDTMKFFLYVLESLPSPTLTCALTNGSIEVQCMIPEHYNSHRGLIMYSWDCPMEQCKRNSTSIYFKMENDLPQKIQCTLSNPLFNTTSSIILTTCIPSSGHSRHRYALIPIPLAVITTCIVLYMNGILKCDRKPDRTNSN
Experiment: Percent inhibition of E-rossette formation in sheep red blood cells at 200 uM on incubation with T-cells; range 5-15%
Format: functional, cell-based
Conditions: Ovis aries
In short: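 Sheep RBCs treated with AET at 37 °C for 15 min, used as 0.5% suspension. Peptide serially diluted in PBS, incubated with the SRBCs at 37 °C for 30 min, then Jurkat cells (2×10^6 cells/mL) added for 15 min. Cells pelleted and held at 4 °C for 1 h. Rosettes counted by hemocytometer on at least 200 cells; percent inhibition; mean of three independent experiments.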

| inhibition [%] | Compound |
| --- | --- |
| 15 | H-SIYDTKGKNVLE-NH2 |
